# MPTP block: mitochondrial permeability transition pore inhibitors, primary screen, biochemical, isolated mouse mitochondria, absorbance; AID 602449, 2012; Ca2+ swelling absorbance, 30 min; inhibition, % at 10 µM; hit rate 1.4% among 360,000;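 active = inhibition of 50% or more, scaled per plate between neutral and stimulator controls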;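 note: 0% = DMSO wells given calcium and 100% = 1 mM EGTA wells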
# Beta2AR agonist: beta2AR agonists driving receptor internalization, primary screen, cell-based, FAP fluorogen, flow cytometry. Beta-2 adrenergic receptor (Homo sapiens), P07550. Am2.2-beta2AR cells. response, % (concentration not given with the values). hit rate 0.43% among 340,000. AID 504454, 2011;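 active = response above a set limit, near 3 SD of response in nonfluorescent compounds, cut at about 42% in these data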
# Target sequence (P07550 whole entry, looked up): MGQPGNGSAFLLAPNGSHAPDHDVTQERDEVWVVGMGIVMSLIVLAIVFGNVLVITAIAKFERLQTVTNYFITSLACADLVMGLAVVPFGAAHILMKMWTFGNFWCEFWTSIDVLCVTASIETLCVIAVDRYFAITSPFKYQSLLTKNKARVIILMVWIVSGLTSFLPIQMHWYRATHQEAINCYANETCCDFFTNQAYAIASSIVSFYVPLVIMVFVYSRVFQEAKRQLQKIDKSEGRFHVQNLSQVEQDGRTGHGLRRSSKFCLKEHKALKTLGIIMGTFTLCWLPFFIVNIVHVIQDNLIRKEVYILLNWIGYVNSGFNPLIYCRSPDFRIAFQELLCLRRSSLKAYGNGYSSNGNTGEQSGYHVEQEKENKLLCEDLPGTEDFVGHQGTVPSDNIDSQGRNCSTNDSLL
# T cell HTS: modulators of CD8 T cell-vesicle binding, primary screen, mouse 2C CD8+ T cells, flow cytometry; 2C CD8+ T cell-vesicle binding; stronger effect = lower value; response (vesicle binding), % at 7 µM; hit rate 0.068% among 330,000; AID 2052, 2009;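 active = response, share of CD8 T cells binding vesicles, and their 90th percentile fluorescence all below set limits, cut at about 80% in these data, passing the limit was not always enough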;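 note: values below 100% mean blocked vesicle binding to the CD8+ T cells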
#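 System: murine 2C transgenic CD8+ T lymphocytes; also added: QL9-loaded Drosophila micro-vesicles; times: binding 1.5 h at 37 °C; measured by: flow cytometry, PE anti-B7-1 (FL2) versus Alexa647 anti-CD8 (FL8), PFA-fixed; control set: Peptide-free naked vesicles (low) and QL9 vesicles with 0.7% DMSO vehicle (high)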
# Exocytosis inh: LAMP-1 surface exposure blockers, TALL-104 cells – cell-based, flow cytometry, MLPCN library, primary screen. TALL-104 LAMP-1 surface exposure; cells stimulated with thapsigargin and PMA. inhibition, % at 10 µM. hit rate 0.66% among 360,000;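 active = inhibition above about 55%, limit read from the data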
# rCAG RNA binder: binders of r(CAG) RNA repeats, primary screen, biochemical, fluorescence | hit rate 1.3% among 370,000 | r(CAG) RNA repeat, TO-PRO-1 dye displacement fluorescence | inhibition, % at 3 µM | AID 651821, 2012;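 active = inhibition above the plate cutoff, the mean of all test compounds on that plate plus 3 SD, cut at about 35% in these data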;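 note: 0% = DMSO alone and 100% = 100 µM mitoxantrone as full dye displacement; higher means more dye released from RNA so lower well fluorescence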
# V-ATPase pHluor: regulators of yeast V-ATPase proton pumping, primary screen, pHLuorin cytosolic pH fluorescence; S. cerevisiae; response, % at 10 µM; hit rate 0.37% among 350,000; AID 504577, 2011; in the data active = response mostly above about 7.3%, no sharp cut-off; inactive = mostly below about 5.4%; note: actives read high
# B2AR ag CP1: beta2AR agonists via receptor internalization, confirmation, cell-based, FAP fluorogen, flow cytometry, single point, cherry pick 1; shares compounds with Beta2AR agonist; Am2.2-beta2AR cells, FAP surface receptor; stronger effect = lower value; percent response (surface receptor), % at 10 µM; hit rate 25% among 1,100; AID 540358, 2011;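 active = surface receptor percent response at or below 58%, roughly 3 SD from nonfluorescent compounds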
# B2AR FAP counter: counter-screen for beta-2AR agonists: fluorescence in Am2.2 cells; 1,100 tested, under 10 active; shares compounds with Beta2AR agonist; FAP fluorogen flow cytometry, fluorescence counterscreen; stronger effect = lower value; calls only at 10 µM; AID 588765;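 active = percent response below a set limit in fluorescence channel 1 and below 50% in channel 8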
# * = called active by the depositor; i = inactive; nt = not tested or not shown; + = active, no number; ! = not confirmed by another sample. This is a sample that favours compounds with a hit; in the whole collection about 3.8% have one here.
SMILES,MPTP block,Beta2AR agonist,T cell HTS,Exocytosis inh,rCAG RNA binder,V-ATPase pHluor,B2AR ag CP1,B2AR FAP counter
O=C(CSc1ccccn1)c1ccc2c(c1)OCO2,-1.1,52.5*,313.8,-1.3,-2.0,-2.8,94.2,i
Cc1ccc2c(c1)-c1c(cnn1CC(=O)NCCc1ccccc1F)CO2,nt,nt,nt,nt,1.4,nt,nt,nt
NC(=O)c1cc2c3ccccc3ccn2c1-c1ccccc1,1.9,42.5*,314.1,-31.6,4.9,-1.7,101.0,i
Cc1cc(S(=O)(=O)N2CCCC2)ccc1OCC(=O)Nc1ccc(C(N)=O)cc1,-1.4,1.5,309.6,-2.3,3.1,0.5,113.2,i
NS(=O)(=O)c1ccc(NC(=O)CSc2nnc(-c3cccs3)o2)cc1,nt,nt,nt,nt,3.5,nt,nt,nt
Cc1sc2nc(SCC(=O)Nc3c(C)n(C)n(-c4ccccc4)c3=O)n(C)c(=O)c2c1C,0.5,-5.5,299.5,-0.9,0.4,0.2,nt,nt
Cc1ccc(/C=N/NC(=O)C(O)c2ccccc2)o1 (stereo not drawn),0.8,12.7,167.3,2.0,-1.7,1.3,nt,nt
CCOCCCNC(=O)c1cc(-c2cccnc2)nc2ccc(S(=O)(=O)N3CCC(C)CC3)cc12,-3.5,59.4*,310.8,-7.1,nt,1.4,56.8*,i
O=C(OCc1cn(Cc2cccc(F)c2)nn1)N1CCCCC1,nt,nt,nt,nt,2.4,nt,nt,nt
Cc1ccc2nc(C)cc(C(=O)OCC(=O)c3ccc(Cl)c([N+](=O)[O-])c3)c2c1,-0.4,52.6*,316.1,0.7,9.4,-3.2,108.8,i
CCOC(=O)c1[nH]ncc1CN1CCCC(C(=O)c2ccc(OC)c(OC)c2)C1 (stereo not drawn),-1.5,47.1*,121.3,-1.2,-5.9,2.1,82.0,i
Cc1c(C(=O)N2CCOCC2)oc2ccc(S(=O)(=O)N3CCCC3)cc12,0.1,4.1,291.4,2.4,-3.6,-2.1,nt,nt
COc1ccc2oc(=O)c(-c3csc(Nc4cccc(O)c4)n3)cc2c1,6.2,17.3,0.0*,8.5,22.7,-0.1,nt,nt
COc1ccccc1C(=O)Nc1ccc2oc(-c3ccc(F)cc3)nc2c1,3.9,4.7,220.4,0.6,0.9,-1.6,64.9,i
O=C(CSCc1ccc(Cl)cc1Cl)Nc1ccc(O)cc1C(=O)O,-0.6,3.5,379.0,2.3,13.6,-1.5,nt,nt
CCCCCCCCN1C(=O)[C@@H](CC(=O)NCc2ccc(OC)c(OC)c2)C[C@@]2(C(=O)OC)C1=C[C@H](C(C)C)O[C@@H]2C1CC1,nt,nt,nt,nt,7.5,nt,nt,nt
CCOC(=O)c1[nH]c(=S)n(Cc2ccccc2)c1C(=O)OCC,-2.0,42.9*,nt,-1.8,5.3,-1.2,122.0,i
O=C([C@@H]1C[C@H]1c1ccccc1)N1CC[C@H]2[C@H](CCCN2Cc2cc(F)cc(F)c2)C1,nt,nt,nt,nt,2.6,nt,nt,nt
O=[N+]([O-])c1ccccc1/C=C/C1Nc2cccc3cccc(c23)N1,nt,nt,nt,nt,22.0,nt,nt,nt
CCOC(=O)c1cn(C2CC2)c2c(F)c(NCCCN(C)C)c(F)cc2c1=O,1.2,63.9*,i,7.2,-2.3,-5.3,37.8*,i
COC(=O)c1ccccc1NC(=O)COc1ccc(S(=O)(=O)N2CCCC2)cc1C,1.4,4.8,90.9,-3.1,-0.8,4.6,99.3,i
COC(=O)c1sc(NC(=O)C2CCCO2)c(C(=O)OC)c1C (stereo not drawn),-1.1,-6.5,231.9,-1.8,-0.3,0.5,nt,nt
Cc1ccc(C(=O)Nc2cccc(C(F)(F)F)c2)cc1NC(=O)c1csc(-c2ccncc2)n1,-1.3,90.6*,477.5,1.3,nt,-2.8,36.3*!,+!
Cc1csc(NC(=O)CCc2c(C)nc3cc(-c4ccc(Cl)cc4)nn3c2C)n1,1.1,63.4*,985.2,-0.5,-0.3,2.6,69.2,i
CCOc1c(Cl)cc(CNCC(O)c2ccccc2)cc1OC (stereo not drawn),-1.3,11.4,360.8,-1.0,-5.2,-7.1,117.5,i
SMILES,MPTP block,Beta2AR agonist,T cell HTS,Exocytosis inh,rCAG RNA binder,V-ATPase pHluor,B2AR ag CP1,B2AR FAP counter
CCOc1ccc(NC(=O)COc2ccc(S(=O)(=O)N3CCOCC3)cc2)cc1,0.4,-3.5,698.3,-13.3,1.9,1.7,50.9*,i
COCC(=O)N1CCC(C(=O)NC2CCCc3ccccc32)CC1 (stereo not drawn),nt,nt,nt,nt,0.7,nt,nt,nt
O=C(CN1C(=O)CCC1=O)Nc1nc(-c2nc3ccccc3s2)cs1,-2.5,102.8*,666.4,-1.6,5.5,0.1,9.2*,i
CC(C)c1nc2oc3c(NCCO)ncnc3c2c2c1COC(C)(C)C2,-0.7,4.8,210.8,-0.6,-7.6,2.9,113.7,i
O=C(c1ccc(OC2CCN(Cc3ccc(F)cc3)CC2)cc1)N1CCCC1,0.2,43.1*,181.6,-0.8,-7.1,-2.8,45.7*,i
CCOc1ncccc1C(=O)Nc1ccc(-c2ccc3nnc(C)n3n2)cc1,1.2,43.7*,506.4,-7.7,0.4,1.9,107.3,i
COc1ccc(-c2nnc(SCC(=O)NN=C(C)c3cccc4ccccc34)n2-c2ccccc2)cc1,nt,nt,nt,nt,5.3,nt,nt,nt
COC(=O)C1=C(C)N(C)C(=NCc2cccc(C(F)(F)F)c2)NC1c1ccc(C(F)(F)F)cc1 (stereo not drawn),nt,nt,nt,nt,6.2,nt,nt,nt
COc1ccc(C[N+]2=C(N)NC3=C4CCCCC4n4c(=O)n(-c5ccccc5)c(=O)n4C3C2)c(OC)c1 (stereo not drawn),nt,nt,nt,nt,16.2,nt,nt,nt
CC(=O)c1ccc(NC(=O)NC2CCCCN(Cc3cccc(Cl)c3)C2=O)cc1 (stereo not drawn),nt,nt,nt,nt,5.1,nt,nt,nt
CC(=O)N1CCc2cc(C(=O)CN3CCN(c4cccc(Cl)c4)CC3)ccc21,1.1,57.2*,361.4,4.1,3.2,-0.6,9.1*,i
CC(=O)CC[C@@H]1CC[C@]2(CCCN(S(=O)(=O)c3ccccc3)C2)O1,nt,nt,nt,nt,0.3,nt,nt,nt
N=c1n(CC(=O)c2ccc([N+](=O)[O-])cc2)c2ccccc2n1Cc1ccccc1,4.4,98.0*,342.0,76.5*,4.7,-2.9,39.9*,i

# Screens from PubChem BioAssay.
